Converted amounts (≈) assume the structure as drawn.
Assays:
[1] = molecular target: Voltage-gated inwardly rectifying potassium channel KCNH2 (Homo sapiens, UniProt Q12809); assay: Inhibition of hERG cardiac ion channel; type: toxicity
Outline: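 hERG channel inhibition was run by a contract lab. […] Determinations were made in duplicate or triplicate (n = 2 or 3).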

Staphylococcus aureus [2] = assay: Antibacterial activity against cystic fibrosis isolate Staphylococcus aureus by CLSI method; type: functional
Staphylococcus aureus [3] = assay: Antibacterial activity against Staphylococcus aureus ATCC 29213 by CLSI method; type: functional
Staphylococcus aureus [4] = assay: Antibacterial activity against methicillin-resistant Staphylococcus aureus USA300 by CLSI method; type: functional
Staphylococcus aureus [5] = assay: Antibacterial activity against Staphylococcus aureus 3527 by CLSI method; type: functional
Staphylococcus aureus [6] = assay: Antibacterial activity against Staphylococcus aureus harbouring GyrA D83N mutant by CLSI method; type: functional
DNA gyrase = DNA gyrase (Staphylococcus aureus, UniProt P0A0K8+P20831); assay: Inhibition of Staphylococcus aureus DNA gyrase supercoiling activity incubated for 25 min by ethidium bromide/bromophenol blue staining based agarose gel electrophoresis analysis; type: protein-complex assay
Topoisomerase IV = Topoisomerase IV (Staphylococcus aureus, UniProt P0C1S7+P0C1U9); assay: Inhibition of Staphylococcus aureus DNA topoisomerase 4 decatenation activity using kDNA as substrate incubated for 10 to 20 min by ethidium bromide/bromophenol blue staining based agarose gel electrophoresis analysis; type: protein-complex assay
Staphylococcus aureus [7] = assay: Selectivity ratio of IC50 for inhibition of Staphylococcus aureus DNA topoisomerase 4 decatenation activity to IC50 for inhibition of Staphylococcus aureus DNA gyrase supercoiling activity
Neisseria gonorrhoeae [8] = assay: Antimicrobial activity against Neisseria gonorrhoeae G strain harbouring type 2 topoisomerase GyrA S91F and ParE G410V mutant incubated for 20 to 24 hrs by CLSI protocol based broth microdilution method; type: functional; conditions: time 20-24 hrs
Neisseria gonorrhoeae [9] = assay: Antimicrobial activity against wild type Neisseria gonorrhoeae ATCC 49226 incubated for 20 to 24 hrs by CLSI protocol based broth microdilution method; type: functional; conditions: time 20-24 hrs
Neisseria gonorrhoeae [10] = assay: Antimicrobial activity against wild type Neisseria gonorrhoeae F strain incubated for 20 to 24 hrs by CLSI protocol based broth microdilution method; type: functional; conditions: time 20-24 hrs
Neisseria gonorrhoeae [11] = assay: Antimicrobial activity against Neisseria gonorrhoeae K strain harbouring type 2 topoisomerase GyrA S91F, D95N and ParC S87R, S88P mutant incubated for 20 to 24 hrs by CLSI protocol based broth microdilution method; type: functional; conditions: time 20-24 hrs
Neisseria gonorrhoeae [12] = assay: Antimicrobial activity against wild type Neisseria gonorrhoeae O strain incubated for 20 to 24 hrs by CLSI protocol based broth microdilution method; type: functional; conditions: time 20-24 hrs
Neisseria gonorrhoeae [13] = assay: Antimicrobial activity against wild type Neisseria gonorrhoeae P strain incubated for 20 to 24 hrs by CLSI protocol based broth microdilution method; type: functional; conditions: time 20-24 hrs
Neisseria gonorrhoeae [14] = assay: Antimicrobial activity against wild type Neisseria gonorrhoeae V strain harbouring type 2 topoisomerase GyrA S91F, D95G and ParC S87R mutant incubated for 20 to 24 hrs by CLSI protocol based broth microdilution method; type: functional; conditions: time 20-24 hrs
Neisseria gonorrhoeae [15] = assay: Antimicrobial activity against wild type Neisseria gonorrhoeae Y strain harbouring type 2 topoisomerase GyrA S91F, D95G and ParC S87R mutant incubated for 20 to 24 hrs by CLSI protocol based broth microdilution method; type: functional; conditions: time 20-24 hrs
[16] = Metabolic stability in mouse liver microsomes assessed as half life; type: ADME, Microsome
[17] = Cytotoxicity activity against human K562 cells assessed as inhibition of cellular growth; type: toxicity, cell-based
Outline: (§1)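 Human K562 leukemia cells were tested alongside K/VP.5, an etoposide-resistant clonal subline derived from them that has reduced levels of human topoisomerase IIα. Cell growth inhibition was expressed as an IC50.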

[18] = Cytotoxicity activity against human K/VP.5 cells assessed as inhibition of cellular growth; type: toxicity, cell-based; outline: as §1
[19] = Inhibition of Neisseria gonorrhoeae DNA gyrase supercoiling activity incubated for 25 min by ethidium bromide/bromophenol blue staining based agarose gel electrophoresis analysis
Outline: (§2)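 The N. gonorrhoeae enzymes were assayed separately: supercoiling by DNA gyrase, and decatenation of kDNA by topoisomerase IV. Concentration–response data were collected over at least three independent experiments and summarized with standard deviation, and IC50 values were derived.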

[20] = Inhibition of Neisseria gonorrhoeae DNA topoisomerase 4 decatenation activity using kDNA as substrate incubated for 10 to 20 min by ethidium bromide/bromophenol blue staining based agarose gel electrophoresis analysis; outline: as §2
Neisseria gonorrhoeae [21] = assay: Antimicrobial activity against Neisseria gonorrhoeae M strain harbouring type 2 topoisomerase GyrA S91F,D95G mutant incubated for 20 hrs by agar dilution method; type: functional
Neisseria gonorrhoeae [22] = assay: Antimicrobial activity against Neisseria gonorrhoeae L strain harbouring type 2 topoisomerase GyrA S91F,D95N and ParC D86N,S88P mutant incubated for 20 hrs by agar dilution method; type: functional

SMILES | IC50 [1] [µM] | MIC (Staphylococcus aureus [2]) [µg/mL] | MIC (Staphylococcus aureus [3]) [µg/mL] | MIC (Staphylococcus aureus [4]) [µg/mL] | MIC (Staphylococcus aureus [5]) [µg/mL] | MIC (Staphylococcus aureus [6]) [µg/mL] | IC50 (DNA gyrase) [µM] | IC50 (Topoisomerase IV) [µM] | Ratio IC50 (Staphylococcus aureus [7]) | MIC (Neisseria gonorrhoeae [8]) [µg/mL] | MIC (Neisseria gonorrhoeae [9]) [µg/mL] | MIC (Neisseria gonorrhoeae [10]) [µg/mL] | MIC (Neisseria gonorrhoeae [11]) [µg/mL] | MIC (Neisseria gonorrhoeae [12]) [µg/mL] | MIC (Neisseria gonorrhoeae [13]) [µg/mL] | MIC (Neisseria gonorrhoeae [14]) [µg/mL] | MIC (Neisseria gonorrhoeae [15]) [µg/mL] | half-life [16] [min] | IC50 [17] [µM] | IC50 [18] [µM] | further results
O=C1COc2ccc(CN[C@H]3CO[C@H](CC4Cn5c(=O)ccc6ccc(F)c4c65)OC3)nc2N1 (stereo not given in full) | 30 | 0.5 (≈ 1.07 µM) | 0.5 (≈ 1.07 µM) | 0.25 (≈ 0.536 µM) | 0.25 (≈ 0.536 µM) | 4 (≈ 8.58 µM) | 1.6 | 1.3 | 0.81 | 0.25 (≈ 0.536 µM) | 0.12 (≈ 0.257 µM) | 0.06 (≈ 0.129 µM) | 0.12 (≈ 0.257 µM) | 0.25 (≈ 0.536 µM) | 0.25 (≈ 0.536 µM) | ≤ 0.03 | 0.12 (≈ 0.257 µM) | 18.4 | 101 | 127 | 
COc1ccc2ncc(F)c(C[C@H](O)[C@H]3OC[C@H](NCc4cc5c(nn4)OCCS5)CO3)c2n1 |  |  |  |  |  |  |  |  |  | 32 (≈ 65.4 µM) | 8 (≈ 16.3 µM) | 1 (≈ 2.04 µM) | 16 (≈ 32.7 µM) | 16 (≈ 32.7 µM) | 16 (≈ 32.7 µM) | ≤ 0.03 | 0.5 (≈ 1.02 µM) |  |  |  | IC50 [19]: 33 µM; IC50 [20]: 83 µM
COc1ccc2ncc(F)c(C[C@H](O)[C@H]3OC[C@H](NCc4ccc5c(n4)NC(=O)CO5)CO3)c2n1 |  |  |  |  |  |  |  |  |  | 0.25 (≈ 0.515 µM) | ≤ 0.03 | 0.06 (≈ 0.124 µM) | ≤ 0.03 | ≤ 0.03 | ≤ 0.03 | ≤ 0.03 | ≤ 0.03 |  |  |  | 
O=c1ccc2ccc(F)c3c2n1CC3C[C@H]1OC[C@H](NCc2ccc3c(c2)OCCO3)CO1 (stereo not given in full) | 35 | 0.25 (≈ 0.553 µM) | 0.125 (≈ 0.276 µM) | 0.25 (≈ 0.553 µM) | 0.25 (≈ 0.553 µM) | 4 (≈ 8.84 µM) | 0.23 | 0.6 | 2.6 | 0.5 (≈ 1.11 µM) | 0.12 (≈ 0.265 µM) | ≤ 0.03 | 0.12 (≈ 0.265 µM) | 0.25 (≈ 0.553 µM) | 0.25 (≈ 0.553 µM) | ≤ 0.03 | ≤ 0.03 | 3.26 | 29.1 | 33.9 | 
O=c1ccc2ccc(F)c3c2n1CC3C[C@H]1OC[C@H](NCc2cc3c(cn2)OCCC3)CO1 (stereo not given in full) | 53 | ≤ 0.25 | ≤ 0.25 | 0.5 (≈ 1.11 µM) | 0.5 (≈ 1.11 µM) | 2 (≈ 4.43 µM) | 0.58 | 2.9 | 5 | 2 (≈ 4.43 µM) | 0.25 (≈ 0.554 µM) | ≤ 0.03 | 0.5 (≈ 1.11 µM) | 0.5 (≈ 1.11 µM) | 1 (≈ 2.21 µM) | ≤ 0.03 | ≤ 0.03 | 3.64 | 109 | 85 | 
O=c1ccc2ccc(F)c3c2n1CC3C[C@H]1OC[C@H](NCc2cc3c(nn2)OCCS3)CO1 (stereo not given in full) | 200 | 0.5 (≈ 1.06 µM) | 0.5 (≈ 1.06 µM) | 1 (≈ 2.13 µM) | 1 (≈ 2.13 µM) | 8 (≈ 17 µM) | 1.7 | 7.4 | 4.4 | 32 (≈ 68 µM) | 16 (≈ 34 µM) | 2 (≈ 4.25 µM) | 32 (≈ 68 µM) | 16 (≈ 34 µM) | 16 (≈ 34 µM) | 4 (≈ 8.5 µM) | 2 (≈ 4.25 µM) | 21.9 | 38.7 | 103 | 
O=C(O)c1cn(C2CC2)c2cc(N3CCNCC3)c(F)cc2c1=O [CIPROFLOXACIN] |  |  |  |  |  |  |  |  |  |  |  |  |  |  |  |  |  |  |  |  | MIC (Neisseria gonorrhoeae [21]): 2 µg/mL (≈ 6.04 µM); MIC (Neisseria gonorrhoeae [22]): > 8 µg/mL
COc1ccc2ncc(F)c(C[C@H](O)[C@H]3OC[C@H](NC(=O)c4ccc5c(c4)OCCO5)CO3)c2n1 | > 100 | 0.25 (≈ 0.515 µM) | 0.25 (≈ 0.515 µM) | 0.25 (≈ 0.515 µM) | 0.25 (≈ 0.515 µM) | 2 (≈ 4.12 µM) | 0.23 | 1.7 | 7.6 | > 16 | 4 (≈ 8.24 µM) | 0.25 (≈ 0.515 µM) | > 16 | > 16 | > 16 | 0.25 (≈ 0.515 µM) | 0.5 (≈ 1.03 µM) | 14.2 | 1.6 | 6 | 
COc1ccc2ncc(F)c(C[C@H](O)[C@H]3OC[C@H](NC(=O)c4ccc5c(n4)NC(=O)CO5)CO3)c2n1 | > 100 | ≤ 0.06 | 0.125 (≈ 0.25 µM) | ≤ 0.06 | ≤ 0.06 | 1 (≈ 2 µM) | 0.19 | 1.1 | 5.8 | 0.25 (≈ 0.501 µM) | ≤ 0.015 | ≤ 0.015 | 0.12 (≈ 0.24 µM) | 0.06 (≈ 0.12 µM) | ≤ 0.015 | ≤ 0.015 | ≤ 0.015 | 5.56 | 0.49 | 3.1 | 

Reference: ChEMBL document CHEMBL5131562, “1,3-Dioxane-Linked Novel Bacterial Topoisomerase Inhibitors: Expanding Structural Diversity and the Antibacterial Spectrum” (ACS Med Chem Lett, 2022)
